ChEMBL document CHEMBL1125195, “Novel compounds possessing potent cAMP and cGMP phosphodiesterase inhibitory activity. Synthesis and cardiovascular effects of a series of imidazo[1,2-a]quinoxalinones and imidazo[1,5-a]quinoxalinones and their aza analogues” (J Med Chem, 1991)

How the values were obtained:
[1] = In vitro increase in contractile force in ferret papillary muscle strips.; type: functional, Mustela putorius furo, Muscle tissue
In short: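 Ferret papillary muscle; value is drug concentration (μM) giving a 20% rise in contractile force. Mean of at least two determinations, ranges within ±10%. Inotropic effect also tested with 1 μM propranolol co-administered. NR means not reached at 100 μM.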

[2] = Inhibition of crude cAMP phosphodiesterase from canine […]; set-up: species or system Canis lupus familiaris
In short: (§1)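 Crude homogenates: cAMP PDE from canine cardiac tissue, cGMP PDE from canine thoracic aorta. Value is drug concentration (μM) giving 50% inhibition. Mean of at least three determinations, ranges within ±10%.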

[3] = Inhibition of crude cGMP phosphodiesterase from canine thoracic aorta; type: tissue-based, Canis lupus familiaris; in short: as §1
Canis familiaris [4] = experiment: (§2) Percent change in left ventricle contractile force in anesthetized dogs after intravenous administration at 1.0 mg/kg; type: functional, Canis lupus familiaris, Heart left ventricle
In short: (§3)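 Anesthetized dogs, drug given intravenously at the stated dose. Percent change recorded in LV dP/dt (contractile force), heart rate and mean arterial pressure. Mean of at least four determinations; LV dP/dt ranges within ±10%.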

Canis familiaris [5] = experiment: Percent change in heart rate after intravenous administration in anesthetized dogs at 0.3 mg/kg; type: functional, Canis lupus familiaris
Canis familiaris [6] = experiment: Percent change in left ventricle contractile force in anesthetized dogs after intravenous administration at 0.1 mg/kg; type: functional, Canis lupus familiaris, Heart left ventricle
Canis familiaris [7] = experiment: (§4) Percent change in left ventricle contractile force in anesthetized dogs after intravenous administration at 0.3 mg/kg; type: functional, Canis lupus familiaris, Heart left ventricle; in short: as §3
Canis familiaris [8] = experiment: Percent change in mean arterial blood pressure after intravenous administration in anesthetized dogs at 1.0 mg/kg; type: functional, Canis lupus familiaris; in short: as §3
Canis familiaris [9] = experiment: (§5) Percent change in mean arterial blood pressure after intravenous administration in anesthetized dogs at 1.0 mg/kg (NC<10%); type: functional, Canis lupus familiaris
Canis familiaris [10] = experiment: Percent change heart rate after intravenous administration in anesthetized dogs at 0.1 mg/kg; type: functional, Canis lupus familiaris
Canis familiaris [11] = experiment: Percent change heart rate after intravenous administration in anesthetized dogs at 1.0 mg/kg; type: functional, Canis lupus familiaris; in short: as §3
Canis familiaris [12] = organism: Canis familiaris; experiment: In vitro vascular relaxation in canine coronary arteries precontracted with prostaglandin F2alpha.; type: functional; conditions: Canis lupus familiaris
In short: (§6)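 Isolated vessels in warm PSS. Arteries constricted with prostaglandin F2α, veins with phenylephrine. Cumulative drug challenges, each added after relaxation plateaued. Delta force is expressed as % of agonist actual force (total minus basal) and as % of maximal relaxation. EC50 is found by linear interpolation between the points bracketing 50% relaxation. Afterwards tissues were rinsed every 10 min, reconstricted, and challenged with acetylcholine (arteries) or thrombin (veins).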

Canis familiaris [13] = organism: Canis familiaris; experiment: In vitro vascular relaxation in canine mesenteric veins precontracted with phenylephrine.; type: functional; conditions: Canis lupus familiaris, Mesenteric vein; in short: as §6
Canis familiaris [14] = experiment: Percent change in mean arterial blood pressure after intravenous administration in anesthetized dogs at 0.1 mg/kg (NC<10%); type: functional, Canis lupus familiaris
Canis familiaris [15] = experiment: Percent change in heart rate in anesthetized dogs after intravenous administration at 0.03 mg/kg; type: functional, Canis lupus familiaris
Canis familiaris [16] = experiment: Percent change in heart rate after intravenous administration in anesthetized dogs at 0.1 mg/kg; type: functional, Canis lupus familiaris
Canis familiaris [17] = experiment: Percent change in mean arterial blood pressure after intravenous administration in anesthetized dogs at 0.03 mg/kg (NC<10%); type: functional, organism-based; set-up: dose 0.03 mg/kg; conditions: Canis lupus familiaris
Canis familiaris [18] = experiment: Percent change in mean arterial blood pressure after intravenous administration in anesthetized dogs at 0.1 mg/kg; type: functional, Canis lupus familiaris
Canis familiaris [19] = experiment: Percent change in mean arterial blood pressure after intravenous administration in anesthetized dogs at 0.3 mg/kg; type: functional, Canis lupus familiaris
Canis familiaris [20] = experiment: Percent change in left ventricle contractile force in anesthetized dogs after intravenous administration at 0.03 mg/kg; type: functional, Canis lupus familiaris, Heart left ventricle
Canis familiaris [21] = experiment: as §4; type: functional, Canis lupus familiaris, Heart left ventricle; remark: listed apart in the source
[22] = Inhibition of crude cGMP phosphodiesterase from canine thoracic aorta (NR = no effect at 100 uM); type: tissue-based, Canis lupus familiaris; in short: as §1
Canis familiaris [23] = experiment: Percent change in left ventricle contractile force in anesthetized dogs after intravenous administration at 3.0 mg/kg; type: functional, Canis lupus familiaris, Heart left ventricle
Canis familiaris [24] = experiment: Percent change in heart rate after intravenous administration in anesthetized dogs at 1.0 mg/kg; type: functional, Canis lupus familiaris
Canis familiaris [25] = experiment: Percent change in heart rate after intravenous administration in anesthetized dogs at 3.0 mg/kg; type: functional, Canis lupus familiaris
Canis familiaris [26] = experiment: Percent change in mean arterial blood pressure after intravenous administration in anesthetized dogs at 0.3 mg/kg (NC<10%); type: functional, organism-based; set-up: dose 0.3 mg/kg; conditions: Canis lupus familiaris
Canis familiaris [27] = experiment: as §5; type: functional, organism-based; set-up: dose 1 mg/kg; conditions: Canis lupus familiaris
Canis familiaris [28] = experiment: Percent change in mean arterial blood pressure after intravenous administration in anesthetized dogs at 3.0 mg/kg; type: functional, Canis lupus familiaris
Canis familiaris [29] = experiment: as §2; type: functional, Canis lupus familiaris, Heart left ventricle; remark: listed apart in the source
[30] = Inhibition of crude cAMP phosphodiesterase from canine […] (NR = no effect at 100 uM); set-up: species or system Canis lupus familiaris; in short: as §1
Canis familiaris [31] = experiment: Percent change in heart rate after intravenous administration in anesthetized dogs at 0.3 mg/kg (NC<10%); type: functional, organism-based; set-up: dose 0.3 mg/kg; conditions: Canis lupus familiaris
Canis familiaris [32] = experiment: Percent change in heart rate after intravenous administration in anesthetized dogs at 1.0 mg/kg (NC<10%); type: functional, organism-based; set-up: dose 1 mg/kg; conditions: Canis lupus familiaris
Canis familiaris [33] = experiment: Percent change in left ventricle contractile force in anesthetized dogs after intravenous administration at 0.3 mg/kg (NC <10%); type: functional, organism-based; set-up: dose 0.3 mg/kg; conditions: Canis lupus familiaris, Heart left ventricle

| SMILES | CFC20 [1] [µM] | IC50 [2] [µM] | IC50 [3] [µM] | EC50 (Canis familiaris [12]) [µM] | EC50 (Canis familiaris [13]) [µM] | also measured |
| --- | --- | --- | --- | --- | --- | --- |
| Oc1nc2ccccc2n2ccnc12 | 10 | 49 | 44 | – | – | – |
| CC(C)Cn1c(=O)n(C)c(=O)c2nc[nH]c21 [ISOBUTYLMETHYLXANTHINE] | 1.5 | 20 | 28 | 5.5 | 1 | Delta (Canis familiaris [4]): 69%; Delta (Canis familiaris [5]): 32%; Delta (Canis familiaris [6]): 25%; Delta (Canis familiaris [7]): 41%; Delta (Canis familiaris [8]): -18%; Delta (Canis familiaris [9]): <10%; Delta (Canis familiaris [10]): 17%; Delta (Canis familiaris [11]): 45%; Delta (Canis familiaris [14]): <10% |
| CCc1ncc2c(O)nc3ccc(-n4ccnc4)cc3n12 | 1.2 | 2 | 3 | 5.3 | 0.3 | – |
| CCc1nc(C)cn1-c1ccc2nc(O)c3c(C)nc(CC)n3c2c1 | 1 | 0.4 | 0.3 | 0.5 | 0.1 | – |
| CCc1ncc2c(O)nc3ccncc3n12 | 0.3 | 5 | 5 | 5.2 | 2.2 | – |
| Cc1[nH]c(=O)c(C#N)cc1-c1ccncc1 [MILRINONE] | 0.5 | 6 | – | 1.6 | 0.7 | Delta (Canis familiaris [15]): 12%; Delta (Canis familiaris [16]): 20%; Delta (Canis familiaris [5]): 34%; Delta (Canis familiaris [17]): <10% change from control; Delta (Canis familiaris [18]): -15%; Delta (Canis familiaris [19]): -33%; Delta (Canis familiaris [20]): 31%; Delta (Canis familiaris [6]): 58%; Delta (Canis familiaris [21]): 82%; IC50 [22]: Not reached |
| CCc1nc(C)c2c(O)nc3ccc(N4CCOCC4)cc3n12 | 0.5 | 0.8 | 0.9 | 0.7 | 0.05 | – |
| CCc1nc(C)c2c(O)nc3ccccc3n12 | 0.2 | 2 | 0.4 | 1.7 | 0.8 | Delta (Canis familiaris [23]): 135%; Delta (Canis familiaris [5]): 22%; Delta (Canis familiaris [24]): 42%; Delta (Canis familiaris [25]): 65%; Delta (Canis familiaris [26]): <10% change from control; Delta (Canis familiaris [27]): <10% change from control; Delta (Canis familiaris [28]): -40%; Delta (Canis familiaris [21]): 39%; Delta (Canis familiaris [29]): 85% |
| CCc1nc(C)c2c(=O)n(C)c3ccccc3n12 | 2.3 | 18 | 17 | 12 | 3.8 | – |
| CCc1nccn1-c1ncnc2c1nc(O)c1cnc(CC)n12 | – | – | 14 | 59 | 23 | IC50 [30]: Not reached |
| Cc1nccn1-c1ccc2nc(O)c3cnc(C)n3c2c1 | 1.2 | 6 | 24 | 5.5 | 1.1 | – |
| Oc1nc2ccc(-n3ccnc3)nc2n2ccnc12 | 0.5 | 5 | 39 | 14 | 9.3 | – |
| Cc1cn2c(n1)c(O)nc1ccccc12 | 11 | 42 | 36 | 5.1 | 0.4 | – |
| Cc1ncc2c(O)nc3ccc(-n4ccnc4)cc3n12 | 2 | 8 | 19 | 30 | 2.8 | – |
| Cc1nccn1-c1ccc2nc(O)c3cnc(C)n3c2n1 | 0.4 | 1 | 3 | 24 | 2 | – |
| Oc1nc2cccnc2n2ccnc12 | 2.2 | 44 | 27 | 11 | 10 | Delta (Canis familiaris [23]): 81%; Delta (Canis familiaris [31]): <10% change from control; Delta (Canis familiaris [32]): <10% change from control; Delta (Canis familiaris [25]): 24%; Delta (Canis familiaris [26]): <10% change from control; Delta (Canis familiaris [27]): <10% change from control; Delta (Canis familiaris [28]): -40%; Delta (Canis familiaris [33]): <10% change from control; Delta (Canis familiaris [29]): 42% |
| Cc1ncc2c(O)nc3ccccc3n12 | 2.1 | 16 | 27 | 49 | 2.8 | – |
| CCc1nc(C)c2c(O)nc3ccc(-n4ccnc4)cc3n12 | 0.6 | 2 | 4 | 1.7 | 0.4 | – |
| Oc1nc2ccc(-n3ccnc3)cc2n2ccnc12 | 3.1 | 6 | 13 | 28 | 3.1 | – |
| CCc1nc(C)c2c(N)nc3ccccc3n12 | – | 22 | 38 | 11 | 3.4 | – |
